Experiment [1] has as its system Mus musculus. The experiment can be described thus: Antipsychotic activity in CF1 mouse assessed as prevention of apomorphine-induced climbing behaviour at 0.5 mg/kg, po administered 30 mins prior apomorphine challenge measured 5 to 30 mins post challenge. The experiment is classed as functional, organism-based. More on the design: dose 0.5 mg/kg. The method, boiled down: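 Reference drug given orally to mice fasted 2 h. Apomorphine 4 mg/kg s.c. was given 30 min later. Climbing was scored 0–4 at 5-min intervals up to 30 min and summed as the climbing index. n = 8–9. Analysed by one-way ANOVA with Newman-Keuls post hoc test.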

In experiment [2] the test system is Mus musculus. The experiment can be described thus: Antipsychotic activity in CF1 mouse assessed as prevention of ketamine-induced hyperlocomotion at 0.01 mg/kg, po administered 30 mins prior ketamine challenge measured for 20 mins post challenge. The experiment is classed as functional, organism-based. More on the design: dose 0.01 mg/kg. In a few lines:
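Mice were pretreated (reference drug orally after 2 h fast; test compound i.p.) and placed in the arena centre. Ketamine 10 mg/kg s.c. was given 30 min later. A blinded observer counted total square crossings over 20 min in a dimly lit room. n = 7–8. Analysed by one-way ANOVA with Newman-Keuls post hoc test.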

The target in experiment [3] is 5-hydroxytryptamine receptor 2A (Rattus norvegicus) (UniProt P14842). The experiment can be described thus: Antagonist activity at 5HT2A receptor in rat brain cortical membranes assessed as inhibition of [3H]-ketanserin binding to receptor after 15 mins by competition assay in absence of GTP. The experiment is classed as cell membranes. In a few lines:
(§1)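 Rat cortical membranes, 150 µg protein, with 1 nM [3H]-ketanserin and 100 nM prazosin in 50 mM Tris-HCl pH 7.4, 37 °C, 15 min. Non-specific binding was defined with ketanserin. For the GTP shift, paired competition curves were run without and with guanylyl nucleotide (0.1 mM Gpp(NH)p or 1 mM GTP).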

Experiment [4] has the same target. The experiment can be described thus: Antagonist activity at 5HT2A receptor in rat brain cortical membranes assessed as inhibition of [3H]-ketanserin binding to receptor after 15 mins by competition assay in presence of GTP. Format: cell membranes. In a few lines:
as §1

Experiment [5] deals with Mus musculus. The experiment can be described thus: Antipsychotic activity in CF1 mouse assessed as prevention of apomorphine-induced climbing behaviour at 15 mg/kg, po administered 30 mins prior apomorphine challenge measured 5 to 30 mins post challenge. Format: functional, organism-based. Further details: dose 15 mg/kg. In a few lines:
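Male CF1 mice (25-35 g), given the drug orally (10 ml/kg, fasted 2 h) and then kept in metal-bar cages for 30 min. Apomorphine 4 mg/kg was then given s.c. Climbing was scored 0-4 for 1 min at 5, 10, 15, 20, 25 and 30 min, and the scores were summed per animal as a climbing index. n = 8-9. One-way ANOVA with Student-Newman-Keuls post hoc test.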

Experiment [6] deals with Mus musculus. The experiment can be described thus: Antipsychotic activity in CF1 mouse assessed as prevention of ketamine-induced hyperlocomotion at 1 mg/kg, po administered 30 mins prior ketamine challenge measured for 20 mins post challenge. The experiment is classed as functional, organism-based. Further details: dose 1 mg/kg. The method, boiled down: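 Male CF1 mice, dosed orally (10 ml/kg, fasted 2 h) and placed at the centre of the apparatus in a dimly lit room. Ketamine 10 mg/kg was given s.c. 30 min later. A blinded observer counted square crossings over 20 min. n = 7-8. One-way ANOVA with Student-Newman-Keuls post hoc test.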

For experiment [7], the target named is T1, 5-hydroxytryptamine receptor 1A (Rattus norvegicus) (UniProt P19327).
T1 sequence (whole entry): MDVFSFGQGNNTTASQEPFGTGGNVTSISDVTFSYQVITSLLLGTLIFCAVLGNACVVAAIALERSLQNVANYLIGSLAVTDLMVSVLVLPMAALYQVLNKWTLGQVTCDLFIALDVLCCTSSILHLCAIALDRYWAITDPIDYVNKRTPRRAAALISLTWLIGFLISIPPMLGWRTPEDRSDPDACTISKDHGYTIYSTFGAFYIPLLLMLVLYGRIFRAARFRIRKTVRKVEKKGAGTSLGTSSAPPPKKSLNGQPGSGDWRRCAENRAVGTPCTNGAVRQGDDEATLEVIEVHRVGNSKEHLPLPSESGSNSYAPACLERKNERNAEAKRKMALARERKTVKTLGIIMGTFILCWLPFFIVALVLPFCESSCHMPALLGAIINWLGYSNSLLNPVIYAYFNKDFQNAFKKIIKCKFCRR
The experiment can be described thus: Antagonist activity at 5HT1A receptor in rat brain hippocampal membranes assessed as inhibition of [3H]-8-OH-DPAT binding to receptor after 15 mins by competition assay in presence of GTP. Format: cell membranes.

The target in experiment [8] is T1, 5-hydroxytryptamine receptor 1A (Rattus norvegicus). The experiment can be described thus: Antagonist activity at 5HT1A receptor in rat brain hippocampal membranes assessed as inhibition of [3H]-8-OH-DPAT binding to receptor after 15 mins by competition assay in absence of GTP. Format: cell membranes. The method, boiled down:
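Hippocampal membranes, 40 µg protein, incubated with 1 nM [3H]-8-OH-DPAT at 37 °C for 15 min under yellow light. Buffer was 50 mM Tris-HCl pH 7.4 with 1 mM CaCl2, 1 mM MnCl2 and pargyline. Non-specific binding was defined with 5-HT. Filters were soaked in 0.5% polyethyleneimine. IC50 came from nonlinear regression fitted with one or two sites. Ki by Cheng-Prusoff, using Kd from saturation experiments.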

The source made the active and inactive calls. The rule behind the calls is not given here.

Chain of 5-hydroxytryptamine receptor 2A (Rattus norvegicus) (P14842 whole entry): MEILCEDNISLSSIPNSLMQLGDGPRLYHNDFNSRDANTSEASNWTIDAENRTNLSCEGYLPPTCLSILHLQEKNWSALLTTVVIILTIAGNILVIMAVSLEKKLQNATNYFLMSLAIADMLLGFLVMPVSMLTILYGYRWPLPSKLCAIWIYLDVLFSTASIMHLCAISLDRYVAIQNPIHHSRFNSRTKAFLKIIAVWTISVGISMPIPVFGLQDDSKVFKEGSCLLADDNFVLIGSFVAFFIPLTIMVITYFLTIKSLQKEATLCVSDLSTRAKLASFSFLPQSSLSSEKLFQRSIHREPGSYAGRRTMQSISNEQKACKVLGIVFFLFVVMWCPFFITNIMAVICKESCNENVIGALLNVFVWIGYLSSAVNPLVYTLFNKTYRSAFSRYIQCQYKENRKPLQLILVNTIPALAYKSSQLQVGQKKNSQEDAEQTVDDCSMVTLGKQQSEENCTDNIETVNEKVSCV

Take `O=C(CCCN1CCC(O)(c2ccc(Cl)cc2)CC1)c1ccc(F)cc1`: the outcome in the experiment with Mus musculus [1] was Active. In addition, in the experiment on Mus musculus [2], the result was inactive.

Consider `O=C(c1ccc(F)cc1)C1CCN(CCn2c(=O)[nH]c3ccccc3c2=O)CC1`, for which the inhibition result in experiment [3] and in experiment [4] was “Active” throughout.

As to `CN1CCN(C2=Nc3cc(Cl)ccc3Nc3ccccc32)CC1`, the result with Mus musculus [5] and in the experiment on Mus musculus [6] was Active.

As for `COc1ccccc1N1CCN(CCN(C(=O)c2ccc(F)cc2)c2ccccn2)CC1`, the inhibition result in experiment [7] and in experiment [8] was “Active” in each case.
